Compound activity deposited in PubChem BioAssay by Broad Institute.
Hits are enriched below; roughly 2% of the tested compounds scored in any of these assays.
Statin myotox sup – suppressors of statin myotoxicity in C2C12 myotubes, primary screen, cell-based, single point, plate reader. C2C12 myotubes + simvastatin, ATP luminescence, 48 h; scaled: DMSO 0, geranylgeraniol control 100. rescue of ATP level, % at 7.49 µM. 330,000 compounds, 0.78% hits;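 active = mean ATP rescue above about 67%, or every replicate alone reaching that limit, limit read from the data, passing the limit was not always enough; inconclusive = no clear call, values can overlap the other calls; inactive = mean under the limit and some replicate under it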;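 also: myotubes were challenged with 10 µM simvastatin during compound exposure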
CAL PDZ FP-1 – CAL PDZ peptide-binding inhibitors, primary screen, biochemical, fluorescence polarization, Cer-tagged CAL PDZ, HTS | 330,000 compounds, 0.02% hits | inhibition, % at 20 µM | Golgi-associated PDZ and coiled-coil motif-containing protein (Homo sapiens), Q9HD26 | purified CAL PDZ, TMR-peptide fluorescence polarization, 1 h;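 active = highest replicate inhibition of at least 40%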;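 also: plate controls were DMSO neutral control wells for no effect and unlabeled competitor peptide control wells for full effect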
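Test system: tagged CAL PDZ domain / Buffer or medium: sodium phosphate/NaCl buffer pH 7.4 with TCEP, IgG, Thesit / Reagent: TMR-labelled reporter peptide T*-PRC34 bound in PDZ groove / Compound dosing: single point, 20 µM / Schedule: 1 h incubation at room temperature before polarization reading / Technique: fluorescence polarization (mP) / Benchmarks: unlabelled peptide, DMSO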
dFosB act-1 – activators of delta FosB homodimer, primary screen, biochemical, fluorescence polarization, TAMRA-CDK5 oligo, single point; 340,000 compounds, 0.99% hits; Protein FosB (Mus musculus), P13346; AID 493131, 2011; activation, % at 25 µM; purified delta FosB; percent of positive-control signal above neutral wells;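 active = mean activation above about 17%, with every replicate also reaching it, limit read from the data, passing the limit was not always enough; inconclusive = only one of the two conditions met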
Target sequence (P13346 whole entry, looked up): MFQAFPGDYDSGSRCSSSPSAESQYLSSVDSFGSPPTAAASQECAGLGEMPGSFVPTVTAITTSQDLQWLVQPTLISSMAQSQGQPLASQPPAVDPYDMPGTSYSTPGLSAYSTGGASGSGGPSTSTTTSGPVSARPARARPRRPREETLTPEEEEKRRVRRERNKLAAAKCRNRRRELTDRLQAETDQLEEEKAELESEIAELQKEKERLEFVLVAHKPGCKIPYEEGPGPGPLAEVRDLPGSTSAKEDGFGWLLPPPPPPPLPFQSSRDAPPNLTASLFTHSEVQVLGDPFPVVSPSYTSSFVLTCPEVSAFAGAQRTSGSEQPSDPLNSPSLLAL
CAL PDZ FP-2 – untagged CAL PDZ binding inhibitors, primary screen, biochemical, fluorescence polarization, HTS | purified CAL PDZ, TMR-peptide fluorescence polarization, 1 h | inhibition, % at 24.9 µM | 300,000 compounds, 0.92% hits;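 active = mean inhibition of at least 30% with at least half of replicates also reaching 30%; inconclusive = no clear call, values can overlap the other calls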;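 also: 0% = DMSO neutral control and 100% = excess unlabeled competitor peptide PRC23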
CDK5 inh – inhibitors of human CDK5/p35 kinase, primary screen, biochemical, single concentration. Recombinant CDK5/p35, ADP-Glo luminescence, 60 min. 330,000 compounds, 0.01% hits. inhibition, % at 10 µM;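 active = highest replicate inhibition of at least 50% and at least 75% of replicates reaching 50%; inconclusive = only one of the two criteria met; inactive = both criteria failed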;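 also: plate controls were DMSO neutral control for no effect and GW8510 at 10 µM for full effect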
S100A4 MyoIIA – inhibitors of S100A4-myosin IIA peptide binding, primary screen, biochemical, fluorescence polarization, TAMRA-MyoIIA peptide; Protein S100-A4 (Homo sapiens), P26447; inhibition, % at 10.7 µM; 360,000 compounds, 0.14% hits;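 active = mean inhibition of at least 70% across replicates, with every replicate also reaching that level; inconclusive = mean inhibition reaches 70% but some replicates fall short; inactive = mean inhibition below 70%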
Target sequence (P26447 whole entry, looked up): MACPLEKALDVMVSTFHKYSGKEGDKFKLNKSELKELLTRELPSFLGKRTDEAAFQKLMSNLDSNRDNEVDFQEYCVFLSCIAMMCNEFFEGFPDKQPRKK
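Test system – S100A4 monomer (human) · Compound – single-point compound testing · Schedule – 5 min incubation before reading · Probe or stimulus – TAMRA-labelled myosin IIA heavy-chain peptide probe, 5 nM · Benchmarks – neutral control DMSO, positive control TFP · Medium – Calcium-containing HEPES buffer, pH 7.2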
dFosB act-2 – activators of mouse delta FosB DNA binding, confirmation, biochemical, fluorescence polarization, TAMRA-CDK5 oligo, cherry-picked samples; activation, % at 24.9 µM; AID 588690, 2011; purified delta FosB; normalised: neutral wells 0, positive control 100; 2,400 tested, under 10 active; shares compounds with dFosB act-1;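 active = highest replicate activation at or above 34% and every replicate reaching that threshold; inconclusive = meets only one of the two criteria; inactive = meets neither criterion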;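 also: higher polarization means more probe DNA bound by delta FosB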
Active calls of the source: *.

Screening Cc1cc(C)cc(NC(=O)Cn2nnc(C(=O)NCc3ccc(F)cc3)c2N)c1 returned Statin myotox sup 120*, CAL PDZ FP-1 -4, dFosB act-1 58*, CAL PDZ FP-2 3, CDK5 inh 2, S100A4 MyoIIA 1 and dFosB act-2 3.
For COc1cccc(C(=O)NCc2nnc(SCC(=O)Nc3nccs3)n2-c2ccccc2)c1 the results were Statin myotox sup -2, CAL PDZ FP-1 0, dFosB act-1 28*, CDK5 inh -1, S100A4 MyoIIA 1 and dFosB act-2 3.
CC(=O)Nc1ccc2nc(NC(=O)c3cccs3)sc2c1 was read as Statin myotox sup -42, CAL PDZ FP-1 -4, dFosB act-1 22*, CAL PDZ FP-2 -6, CDK5 inh 0, S100A4 MyoIIA 2 and dFosB act-2 -2.
`COCc1cc(C)nc2sc(C(=O)Nc3ccc(OC)cc3)c(N)c12` gave Statin myotox sup -30, CAL PDZ FP-1 -1, dFosB act-1 -5, CAL PDZ FP-2 -1, CDK5 inh 0 and S100A4 MyoIIA -8.
Screening O=C(C[C@@H]1CC[C@H]2[C@@H](COC[C@@H](O)CN2CCC(F)(F)F)O1)NCc1ccc(Oc2ccccc2)cc1 returned Statin myotox sup 18.
Screening O=Cc1cn(-c2ccccc2)nc1-c1cc2c(ccc3ccccc32)oc1=O returned CAL PDZ FP-1 -1, dFosB act-1 2, CAL PDZ FP-2 -7 and CDK5 inh 0.
`Cc1c(Cl)c([N+](=O)[O-])nn1CC(=O)N1CCN(C23CC4CC(CC(C4)C2)C3)CC1` gave Statin myotox sup 0, CAL PDZ FP-1 2, dFosB act-1 -6, CDK5 inh -6 and S100A4 MyoIIA 31.
O=C(COC(=O)c1ccc2ncsc2c1)NCc1ccccc1Cl was read as Statin myotox sup 3, CAL PDZ FP-1 -2, dFosB act-1 24*, CAL PDZ FP-2 2, CDK5 inh -2, S100A4 MyoIIA -3 and dFosB act-2 -6.
For CCCNc1c(NS(=O)(=O)c2ccc(C3CCCCC3)cc2)c(=O)oc2ccccc12 the results were Statin myotox sup 17, CAL PDZ FP-1 0, dFosB act-1 82*, CAL PDZ FP-2 3, CDK5 inh 0 and dFosB act-2 1.
Cc1c(Cl)cccc1NC(=O)Cn1cc(C(F)(F)F)cc(Cl)c1=O was read as CAL PDZ FP-1 -2, dFosB act-1 57*, CAL PDZ FP-2 -1, CDK5 inh 0, S100A4 MyoIIA 30 and dFosB act-2 1.
Screening O=C(Cn1nc(C(=O)O)c2ccccc2c1=O)Nc1ccccc1C(F)(F)F returned Statin myotox sup 6, CAL PDZ FP-1 -2, dFosB act-1 78*, CAL PDZ FP-2 -1, CDK5 inh -1, S100A4 MyoIIA -5 and dFosB act-2 4.
NC(=O)c1ccc(NC(=O)COC(=O)c2ccc3c(c2)OCO3)cc1 was read as Statin myotox sup -3, CAL PDZ FP-1 0, dFosB act-1 24*, CAL PDZ FP-2 5, CDK5 inh 0, S100A4 MyoIIA -2 and dFosB act-2 -2.
Screening CN(C)C=Nc1ncc2c3ccccc3n(CCN(C)C)c2c1C#N returned Statin myotox sup 15, CAL PDZ FP-1 -1, dFosB act-1 33*, CAL PDZ FP-2 -1, CDK5 inh 2 and dFosB act-2 -3.
For C=CCOc1cccc(C2C(C(=O)c3cccs3)=C(O)C(=O)N2Cc2cccnc2)c1 (stereo unspecified) the results were CAL PDZ FP-1 -1, dFosB act-1 -12, CAL PDZ FP-2 -2, CDK5 inh -1 and S100A4 MyoIIA 13.
Screening CCOC(=O)Cn1cc(C(=O)OC)c2ccccc21 returned Statin myotox sup 5, CAL PDZ FP-1 -2, dFosB act-1 -8, CAL PDZ FP-2 1 and CDK5 inh 1.
For CCn1c(SCC(=O)NCc2ccco2)nc2cccnc21 the results were Statin myotox sup -6, dFosB act-1 -2, CAL PDZ FP-2 -1, CDK5 inh -1 and S100A4 MyoIIA 2.
Screening COc1ccc(NS(=O)(=O)c2cccc(C(=O)NN=Cc3ccc(OC)cc3OC)c2)cc1 returned Statin myotox sup 6, CAL PDZ FP-1 0, dFosB act-1 26*, CDK5 inh 1, S100A4 MyoIIA 10 and dFosB act-2 0.
For Cc1ccc(NC(=O)CC2S/C(=N/N=C/c3ccco3)NC2=O)cc1Cl (stereo unspecified) the results were CAL PDZ FP-1 -1, dFosB act-1 33*, CAL PDZ FP-2 -1, CDK5 inh -2, S100A4 MyoIIA 0 and dFosB act-2 -1.
Screening COCC(C)n1c(C)cc(C(=O)COC(=O)c2nc3nc(C)cc(C)n3n2)c1C (stereo unspecified) returned Statin myotox sup -2, CAL PDZ FP-1 -2, dFosB act-1 -6, CAL PDZ FP-2 -2 and CDK5 inh 0.
CC(=O)Nc1ccc(C(=O)Nc2cccc(-c3cnc4ccccc4n3)c2)cc1 was read as CAL PDZ FP-1 0, dFosB act-1 24*, CAL PDZ FP-2 5, CDK5 inh 1, S100A4 MyoIIA -3 and dFosB act-2 3.
CCCOc1cccc(-c2nn(-c3ccccc3)cc2/C=C(\C#N)C(=O)NCCCn2ccnc2)c1 was read as CAL PDZ FP-1 -3, dFosB act-1 -1, CAL PDZ FP-2 -4, CDK5 inh 0 and S100A4 MyoIIA -5.
For CCCc1cc(=O)oc2cc(C)cc(OCC(=O)N3CCC(C(N)=O)CC3)c12 the results were Statin myotox sup -6, CAL PDZ FP-1 -1, dFosB act-1 -1, CAL PDZ FP-2 2, CDK5 inh -1 and S100A4 MyoIIA 2.
Screening COc1ccc(NC(=O)c2oc3ccccc3c2NC(=O)c2ccco2)cc1 returned Statin myotox sup 17, CAL PDZ FP-1 -2, dFosB act-1 21*, CAL PDZ FP-2 4, CDK5 inh -1, S100A4 MyoIIA 3 and dFosB act-2 -1.
